This is an account of results in ChEMBL document CHEMBL3351780, “Novel hybrids of metronidazole and quinolones: synthesis, bioactive evaluation, cytotoxicity, preliminary antimicrobial mechanism and effect of metal ions on their transportation by human serum albumin” (Eur J Med Chem, 2014).

Data set [1] relates to Saccharomyces cerevisiae. Put plainly: Antifungal activity against Saccharomyces cerevisiae after 24 hrs by microbroth dilution method. Format: functional. In short, it runs like this:
(§1)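 Spore suspension prepared in sterile distilled water from one-day-old cultures on Sabouraud agar, final 1-5 x 10^3 spores/mL. Compounds were serially diluted in RPMI 1640 to give eleven dilutions. Incubation at 35 °C for 24 h. Growth read visually and spectrophotometrically, in triplicate. MIC is the lowest concentration with complete inhibition.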
In general terms: In broth dilution the organism is exposed to a series of concentrations in liquid medium.

Data set [2] can be described thus: Antibacterial activity against Eberthella typhosa by two-fold serial dilution method. Format: functional. In short, it runs like this: (§2)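 MIC read as the lowest concentration giving complete growth inhibition. Two-fold serial dilutions were made in 96-well plates following NCCLS, giving a series down to 0.5 µg/mL (…32, 16, 8, 4, 2, 1, 0.5). Plates were inoculated and incubated at 37 °C for 24 h. A DMSO-with-inoculum control without drug was included. Growth was monitored visually and spectrophotometrically, in triplicate.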

Data set [3] is described as follows: Dissociation constant, pKa of the compound by UV-spectroscopy. The data set is classed as physicochemical. Summed up: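 DMSO stock at 4.0 × 10^-3 mol/L added to 2 mL of buffer, then shaken 10 min at room temperature. Buffers were acetate (pH 4.0–5.0), MES (5.5–6.5), HEPES (7.0–8.0) and CHES (8.5–9.4), each from 500 mM stocks. Scans ran 210–400 nm and were normalized. Absolute differences from the acid spectrum were summed at 244 and 308 nm, plotted against pH and fitted to obtain pKa.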

In data set [4] the test system is Pseudomonas aeruginosa. Put plainly: Antibacterial activity against Pseudomonas aeruginosa by two-fold serial dilution method. Format: functional. In short, it runs like this:
(§3)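 Standard two-fold serial dilution in 96-well microtest plates following NCCLS. Top dilutions printed as 32, 16, 8, 4, 2, 1, 0.5 ug/mL. Wells inoculated and held at 37 °C for 24 h. Growth judged visually and by spectrophotometer, in triplicate. MIC is the lowest concentration giving complete growth inhibition.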

The test system of data set [5] is Staphylococcus aureus. Description: Antibacterial activity against Staphylococcus aureus ATCC 25923 by two-fold serial dilution method. The data set is classed as functional. In short, it runs like this: as §3
Data set [6] concerns Escherichia coli. Put plainly: Antibacterial activity against Escherichia coli DH52 by two-fold serial dilution method. Format: functional. In short, it runs like this: as §3
Data set [7] has as its system Staphylococcus aureus. Description: Antibacterial activity against methicillin-resistant Staphylococcus aureus N315 by two-fold serial dilution method. The data set is classed as functional. In short, it runs like this: as §2
The test system of data set [8] is Pichia norvegensis. Put plainly: Antifungal activity against Candida mycoderma after 24 hrs by microbroth dilution method. The data set is classed as functional.
Data set [9] has as its system Shigella dysenteriae. Put plainly: Antibacterial activity against Shigella dysenteriae by two-fold serial dilution method. The data set is classed as functional. Summed up:
as §2

Data set [10] concerns Candida albicans. Description: Antifungal activity against Candida albicans ATCC 76615 after 24 hrs by microbroth dilution method. The data set is classed as functional. The following applies: ATCC 76615, 24 h. In short, it runs like this:
as §1

Data set [11] relates to Streptococcus pneumoniae. Description: Antibacterial activity against Streptococcus pneumoniae by two-fold serial dilution method. The data set is classed as functional. In short, it runs like this: as §3
The subject of data set [12] is Micrococcus luteus. Put plainly: Antibacterial activity against Micrococcus luteus by two-fold serial dilution method. Format: functional. In short, it runs like this:
as §3

The nature of data set [13]: Aqueous solubility of the compound by UV-spectrophotometry. Format: physicochemical.
In data set [14] the test system is Bacillus spizizenii. Put plainly: Antibacterial activity against Bacillus subtilis ATCC 6633 by two-fold serial dilution method. The data set is classed as functional. In short, it runs like this:
as §3

Data set [15] is described as follows: Octanol-water partition co-efficient, log P of the compound by shake flask method. The data set is classed as physicochemical.
The test system of data set [16] is Cyberlindnera jadinii. Description: Antifungal activity against Candida utilis after 24 hrs by microbroth dilution method. Format: functional. The following applies: Williopsis jadinii. Summed up:
as §1

Values after ≈ are worked out from the molar mass of the structure shown.

Regarding `Cc1ncc([N+](=O)[O-])n1CC(O)Cn1cc(C(=O)O)c(=O)c2cc(F)c(Cl)cc21` (stereo unspecified), the MIC (usually the lowest concentration that inhibits growth of the organism) in data set [1] is 128 µg/mL (≈ 301 µM); in data set [2], 128 µg/mL (≈ 301 µM); in data set [4] it was 16 µg/mL (≈ 37.7 µM); in data set [5], 32 µg/mL (≈ 75.3 µM); in [6] it was 2 µg/mL (≈ 4.71 µM); in data set [7] it was 4 µg/mL (≈ 9.42 µM). The MIC in [8] was 256 µg/mL (≈ 603 µM); in [9], 16 µg/mL (≈ 37.7 µM); in [10], 64 µg/mL (≈ 151 µM); in data set [11], 8 µg/mL (≈ 18.8 µM); in data set [12], 64 µg/mL (≈ 151 µM); in data set [14], 8 µg/mL (≈ 18.8 µM). In addition, the MIC in data set [16] turned out to be 512 µg/mL (≈ 1210 µM). Besides, the pKa (usually the negative logarithm of the acid dissociation constant) in data set [3] was 5.14. Further, in [13], the concentration in solution (solubility) was 430 µg/mL (≈ 1010 µM). In addition, the logP (commonly the decadic logarithm of the partition coefficient of the neutral form, usually between octanol and water) in data set [15] turned out to be 0.18.
As to `O=C(O)c1cn(CC(O)Cn2cnc([N+](=O)[O-])c2)c2c(F)cc(F)cc2c1=O` (stereo unspecified), the MIC in data set [1] turned out to be 256 µg/mL (≈ 649 µM); in [2], 32 µg/mL (≈ 81.2 µM); in [4] it was 32 µg/mL (≈ 81.2 µM); in data set [5], 16 µg/mL (≈ 40.6 µM); in data set [6], 32 µg/mL (≈ 81.2 µM); in data set [7] it was 16 µg/mL (≈ 40.6 µM). Also, the minimal inhibitory concentration (MIC) in [8] was found to be 64 µg/mL (≈ 162 µM); in [9], 32 µg/mL (≈ 81.2 µM); in data set [10], 16 µg/mL (≈ 40.6 µM); in data set [11], 16 µg/mL (≈ 40.6 µM); in data set [12] it was 8 µg/mL (≈ 20.3 µM); in [14], 8 µg/mL (≈ 20.3 µM). The compound also came in with a minimum inhibitory concentration (MIC) in [16] of 256 µg/mL (≈ 649 µM).
Take `O=C(O)c1cn(CC(O)Cn2cnc([N+](=O)[O-])c2)c2c(Cl)cc(Cl)cc2c1=O` (stereo unspecified): the MIC in [1] is 128 µg/mL (≈ 300 µM); in data set [2], 16 µg/mL (≈ 37.5 µM); in data set [4], 8 µg/mL (≈ 18.7 µM); in data set [5], 8 µg/mL (≈ 18.7 µM); in data set [6], 8 µg/mL (≈ 18.7 µM); in data set [7], 16 µg/mL (≈ 37.5 µM). Moreover, the minimum inhibitory concentration (MIC) in data set [8] came out at 64 µg/mL (≈ 150 µM); in [9], 8 µg/mL (≈ 18.7 µM); in data set [10] it was 256 µg/mL (≈ 599 µM); in data set [11], 8 µg/mL (≈ 18.7 µM); in data set [12] it was 8 µg/mL (≈ 18.7 µM); in data set [14] it was 4 µg/mL (≈ 9.36 µM). Moreover, it took 256 µg/mL (≈ 599 µM) to inhibit growth in [16] (MIC).
On to `O=C(O)c1cn(CC(O)Cn2cnc([N+](=O)[O-])c2)c2cc(C(F)(F)F)ccc2c1=O` (stereo unspecified), for which the MIC in data set [1] was 32 µg/mL (≈ 75.1 µM); in [2], 4 µg/mL (≈ 9.38 µM); in data set [4], 8 µg/mL (≈ 18.8 µM); in data set [5], 4 µg/mL (≈ 9.38 µM); in [6] it was 2 µg/mL (≈ 4.69 µM); in data set [7], 4 µg/mL (≈ 9.38 µM). In addition, the MIC was determined as 128 µg/mL (≈ 300 µM) in data set [8]; 4 µg/mL (≈ 9.38 µM) in data set [9]; 128 µg/mL (≈ 300 µM) in [10]; 16 µg/mL (≈ 37.5 µM) in data set [11]; 8 µg/mL (≈ 18.8 µM) in [12]; 4 µg/mL (≈ 9.38 µM) in data set [14]. Also, in data set [16], the MIC turned out to be 128 µg/mL (≈ 300 µM).
Turning to `CCOC(=O)c1cn(CC(O)Cn2cnc([N+](=O)[O-])c2)c2ccc(C)cc2c1=O` (racemic), the MIC in data set [1] worked out at 8 µg/mL (≈ 20 µM); in data set [2], 4 µg/mL (≈ 9.99 µM); in data set [4], 4 µg/mL (≈ 9.99 µM); in data set [5] it was 16 µg/mL (≈ 40 µM); in data set [6], 8 µg/mL (≈ 20 µM); in data set [7], 16 µg/mL (≈ 40 µM). Further, the MIC turned out to be 128 µg/mL (≈ 320 µM) in data set [8]; 8 µg/mL (≈ 20 µM) in [9]; 2 µg/mL (≈ 5 µM) in data set [10]; 8 µg/mL (≈ 20 µM) in data set [12]; 8 µg/mL (≈ 20 µM) in data set [14]; 8 µg/mL (≈ 20 µM) in data set [16].
With `CCOC(=O)c1cn(CC(O)Cn2cnc([N+](=O)[O-])c2)c2c(Cl)cc(Cl)cc2c1=O` (racemic), the MIC came to 32 µg/mL (≈ 70.3 µM) in [1]; 16 µg/mL (≈ 35.1 µM) in data set [2]; 16 µg/mL (≈ 35.1 µM) in data set [4]; 32 µg/mL (≈ 70.3 µM) in data set [5]; 16 µg/mL (≈ 35.1 µM) in data set [6]; 64 µg/mL (≈ 141 µM) in data set [7]. In addition, the MIC in data set [8] amounted to 64 µg/mL (≈ 141 µM); in data set [9], 8 µg/mL (≈ 17.6 µM); in [10], 64 µg/mL (≈ 141 µM); in data set [12], 8 µg/mL (≈ 17.6 µM); in data set [14], 4 µg/mL (≈ 8.79 µM); in data set [16] it was 256 µg/mL (≈ 562 µM).
`CCOC(=O)c1cn(CC(O)Cn2cnc([N+](=O)[O-])c2)c2ccc(F)cc2c1=O` (racemic): the MIC in [1] is 16 µg/mL (≈ 39.6 µM); in data set [2], 32 µg/mL (≈ 79.1 µM); in data set [4], 8 µg/mL (≈ 19.8 µM); in data set [5], 32 µg/mL (≈ 79.1 µM); in data set [6], 16 µg/mL (≈ 39.6 µM); in data set [7], 16 µg/mL (≈ 39.6 µM). In addition, the MIC in data set [8] is 32 µg/mL (≈ 79.1 µM); in [9] it was 32 µg/mL (≈ 79.1 µM); in [10], 32 µg/mL (≈ 79.1 µM); in [12] it was 4 µg/mL (≈ 9.89 µM); in data set [14], 8 µg/mL (≈ 19.8 µM); in data set [16], 16 µg/mL (≈ 39.6 µM).
